Hits are enriched below; roughly 11% of the tested compounds scored in any of these assays.
G6PDH counter: counter-screen for G6PDH assay hits: L. mesenteroides G6PDH inhibition. Purified L. mesenteroides G6PDH, diaphorase/resazurin coupled fluorescence, 45 min. inhibition, % at 5 µM. 200,000 compounds, 0.12% hits. AID 1020
Diaph inh CS: diaphorase inhibition or chemical oxidation counter-screen. diaphorase resazurin-to-resorufin fluorescence, NADH, 16 min; bacterial (C. kluyveri) enzyme, not human. inhibition, % at 20 µM. 190,000 compounds, 0.69% hits;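 active = primary screen inhibition at 20 µM above a set limit, cut at about 50% in these data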
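Assay system: diaphorase enzyme from Clostridium kluyveri. Quantity: enzyme working solution with 0.14 U/mL diaphorase. Schedule: reaction incubation of 16 min at room temperature. Technique: resorufin fluorescence, excitation 544 nm, emission 590 nm. Controls: No-NADH positive control and DMSO neutral control.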
Diaphorase act: diaphorase activation or chemical reduction counter-screen | Diaphorase/resazurin coupled assay, resorufin fluorescence, 16 min; hits give high values; 1 = vehicle wells, 0 = NADH-free wells | activation factor at 20 µM | 190,000 compounds, 0.005% hits | AID 1229;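 active = diaphorase activity raised at least twofold by the compound at 20 µM; inactive = activation factor below 2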
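Material: Clostridium kluyveri diaphorase, purified enzyme; Quantity: enzyme 0.07 U/mL final; Medium: HEPES pH 7.4 buffer with MgCl2 and Tween 20; Dosing: single compound dose of 20 µM, 1% DMSO final; Schedule: 16 min reaction at room temperature; Measured by: red resorufin fluorescence at 544/590 nm excitation/emission.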
L major viab: inhibitors of Leishmania major promastigote growth | Leishmania major promastigotes, resazurin fluorescence viability | 200,000 compounds, 9% hits | inhibition, % at 10 µM | AID 1063;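 note: promastigotes grown with compound for 44 hours at 28 °C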
WT yeast gro inh: growth inhibition of WT yeast, mitochondrial fusion screen. AID 1362. mitochondrial fusion phenotypic screen, WT strain. inhibition, % at 10 µM. 190,000 compounds, 2.1% hits; in the data active = inhibition above about 58%; tested in S. cerevisiae
Large screens that a line does not name were inactive. Cut-off read from the data, not from the text of the source, unless noted: active = inhibition above about 50%; inactive = the rest.

O=C(COc1cccc2ccccc12)NNC(=O)CSCCO	L major viab 57.4
CCOC(=O)c1cccc(Nc2ncnc3ccccc23)c1	none
Cc1ccc(C(=O)NNC(=S)NC(=O)c2ccc(Cl)cc2)cc1	L major viab 64.4
O=[N+]([O-])c1ccc(N2CCCCC2)cc1NCCOc1ccccc1	L major viab 69.2
O=C1CC(SCc2nc3ccccc3[nH]2)C(=O)N1c1cccc(F)c1 (stereo not drawn)	WT yeast gro inh 76
COc1ccc(-n2c(SCC(=O)Nc3nccs3)nc3sc4c(c3c2=O)CCN(C)C4)cc1	none
CCCCOc1ccc(-c2nnn(CC(=O)NCCc3c[nH]c4ccccc34)n2)cc1	none
O=C(Nc1cc2c3c(c1)C1CCCC1CN3CC1CCCC21)c1ccccc1 (stereo not drawn)	L major viab 96.6
COc1ccc(CN2CC(C(=O)NCCC(C)C)CC2=O)cc1 (stereo not drawn)	L major viab 100
Cc1cc(O)c(C=O)c2c1C(=O)Oc1c(CO)c(O)c3c(c1O2)C(O)OC3=O (stereo not drawn)	Diaph inh CS 75.0
CCOc1ccc(-c2nnc(NC(=O)c3ccc(OCC(C)C)c(OC)c3)o2)cc1	L major viab 98, WT yeast gro inh 64
O=C(c1cnn2c(C(F)(F)F)cc(-c3ccc4c(c3)OCO4)nc12)N1CCCC1	L major viab 77
COc1ccc(/C=C/C(O)=C2/C(=O)N(C)C3(C)CC2c2ccccc2O3)cc1 (stereo not drawn)	L major viab 79.9
COc1cc2c(cc1NC(=O)COC(=O)[C@@H](NS(=O)(=O)c1cccc(Cl)c1)C(C)C)oc1ccccc12	L major viab 62.2
O=C(Cc1csc(N2CCOCC2)n1)N/N=C/c1ccc(O)c(O)c1O	Diaph inh CS 83
CCC(C)NS(=O)(=O)c1ccc(S(=O)(=O)N2CCCC3(CCCCC3)C2)cc1 (stereo not drawn)	none
CC(C)(C)NCc1ccccc1OCc1cccs1	L major viab 82
O=C(N/N=C/c1cccc(O)c1)c1csc2ccccc12	L major viab 69
S=C(Nc1ccccc1Oc1ccccc1)NC1CCCC1	L major viab 61, WT yeast gro inh 68
O=C(CCc1ccc(S(=O)(=O)NCc2ccccc2)cc1)N1CCN(Cc2ccc3c(c2)OCO3)CC1	none
O=C(CN1CCN(c2ccccn2)CC1)N(c1ccccc1)c1ccc2ccccc2c1	L major viab 97.1, WT yeast gro inh 62.6
O=C1NCN(c2ccccc2)C12CCN(CCCC(c1ccc(F)cc1)c1ccc(F)cc1)CC2	L major viab 101, WT yeast gro inh 73
COC(=O)C1=CN(CCOC23CC4CC(CC(C4)C2)C3)C=C(C(=O)OC)C1c1ccsc1	WT yeast gro inh 67.8
Cc1ccc2c(c1)/C(=N/OS(=O)(=O)c1ccccc1)CCS2	none (no result: G6PDH counter, Diaph inh CS, Diaphorase act, WT yeast gro inh)
CC(C)Cn1c(-c2ccc(Br)o2)n[nH]c1=S	none
COc1ccccc1OCC(=O)N/N=C/C=C/c1ccc([N+](=O)[O-])o1	L major viab 100
CCOC(=O)c1cnc2c(C)cccc2c1Nc1ccc(N2CCOCC2)cc1	none
Cc1ccc2nc(N/N=C/c3ccco3)cc(C)c2c1	L major viab 61.8
O=C(COC(=O)C1COc2ccccc2O1)NC(=O)Nc1ccc2c(c1)OCCO2 (stereo not drawn)	WT yeast gro inh 99
CC(C)CC(=O)OCc1cn(-c2ccccc2)nn1	none
O=C(COc1cccc(NC(=O)c2cccc([N+](=O)[O-])c2)c1)c1ccc(F)cc1	none
CCCCCCn1c(SCCCC)nc2c1c(=O)[nH]c(=O)n2C	none
Cc1ccc(CC(=O)Nc2nc3c(s2)CCCC3)cc1	none
CC(=O)c1ccc(NC(=O)CSc2nnc(-c3ccco3)c(-c3ccco3)n2)cc1	Diaph inh CS 81.3
COCCn1c(=O)c2c3c(sc2n(CC(N)=O)c1=O)CCCC3	none (no result: G6PDH counter, Diaph inh CS, Diaphorase act, WT yeast gro inh)
CC1CCN(CCCNC(=O)c2cc3c(Cl)nc4ccccc4c3s2)CC1	L major viab 99.8
Cc1c(/C=N/NC(=O)CNc2ccccc2)c2ccccn2c1C(=O)c1ccncc1	L major viab 100
O=C(CCNc1ccc(Cc2ccncc2)cc1)c1cccc([N+](=O)[O-])c1	L major viab 94.6
CCCc1cc(=O)[nH]c(Nc2ccc3c(c2)OCCO3)n1	none
COc1ccc(N=C2S/C(=C\c3ccc(OC(C)C(=O)O)c(OC)c3)C(=O)N2CCc2c[nH]c3ccccc23)cc1 (stereo not drawn)	Diaph inh CS 58
CCCC(C)NC(=O)c1cc(C(=O)OC)cc([N+](=O)[O-])c1 (stereo not drawn)	none
COC(=O)c1ccccc1NC(=O)C1CCN(C(=O)c2ccc(OC)cc2)CC1	none
CC(/C=N/NC(=O)c1cc(-c2cccs2)[nH]n1)=C\c1ccccc1	none
CN(C)S(=O)(=O)c1cccc(NC(=O)c2n[nH]c(=O)c3ccccc23)c1	none
CCOC(=O)Cc1cc(-c2ccc(O)cc2)nc2ccc3ccccc3c12	none
N/C(=N\OC(=O)CCC1CCCC1)c1ccccn1	none
Cc1cc(/C=C2\SC(=Nc3ccccc3)NC2=O)c(C)n1-c1ccc(S(N)(=O)=O)cc1	none
CC1=CC(=O)C=C(C)C1=NOS(=O)(=O)c1ccccc1	L major viab 100.5
COC(=O)c1cc(C(=O)Nc2ccc(S(N)(=O)=O)cc2)cc([N+](=O)[O-])c1	L major viab 61
O=C(COc1ccc(Br)cc1)NCCO	none
CCCOc1ccc2ccccc2c1/C=N/n1c(C)nnc1-n1nc(C)cc1C	L major viab 51.0
S=C(NCC1CCCCC1)Nc1cccnc1	none
Cn1c(CSCc2ccc(Cl)c(Cl)c2)n[nH]c1=S	none
COc1ccc(NC(=O)CSc2ncn(-c3ccccc3)n2)cc1Cl	none
COc1cc(/C=C(\C#N)C(=O)Nc2cc(C(F)(F)F)ccc2Cl)ccc1OCC(=O)Nc1cccc(C(F)(F)F)c1	none
COc1ccc(NC(=O)/C=C/c2cc(Br)ccc2OC)cc1	none
COCc1cc(S(=O)c2ccc(Cl)cc2)nc(C)n1 (stereo not drawn)	L major viab 99
COc1ccc(CCNC(=O)CC2Nc3ccccc3NC2=O)cc1OC (stereo not drawn)	Diaph inh CS 51.6 (no result: WT yeast gro inh)
CCCCNC(=S)Nc1ccc(Oc2ccccc2)cc1	WT yeast gro inh 65
Cc1ccc(NC(=S)NCC23C=CC(O2)C2C(=O)N(c4ccc(C)cc4)C(=O)C23)cc1 (stereo not drawn)	L major viab 92
O=C(O)c1cccc(NC(=S)N/N=C/c2ccccc2OCc2cccc(Br)c2)c1	Diaph inh CS 57
O=C(Nc1ccccc1)N1CCN(S(=O)(=O)c2ccccc2)CC1	none
CCNC(=S)SCCOc1ccccc1C	none
O=C(COc1ccc(-c2ccccc2)cc1)N1CCN(S(=O)(=O)Cc2ccccc2)CC1	none
CNC(=S)N(Cc1ccc2c(c1)OCO2)C1CC(=O)N(c2ccccc2)C1=O (stereo not drawn)	none
CCNC(=S)Nc1cc(Cl)ccc1Oc1ccccc1	L major viab 67
COc1cc(/C=C/C(=O)O)ccc1OS(=O)(=O)c1ccc(C)cc1	none

Screening results: PubChem BioAssay, several laboratories
